Columns and labels:
[1] = test system: Bmal1-dLuc U2OS cells; test: Cell-based circadian assay, Bmal1-dLuc reporter; parameters: species or system human
Procedure, shortened: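 Stable U2OS Bmal1-dLuc cells were seeded at 3000 per well in DMEM/10% FBS. After 2 days, B27/HEPES explant medium with 0.2 or 1 mM luciferin (pH 7.2) was added, plus compound (final 0.7% DMSO). Luminescence was read every 100 min for 5 days, first day excluded. Period came from curve fitting; intensity was averaged over the run; n = 4. LogEC50 was from sigmoidal fits of threefold 12-point series.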

[2] = test system: Caki-2; test: Proliferation assay of RCC line Caki-2; format: cell-based, human; details: Caki-2, 2 days
Procedure, shortened: (§1)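 Lines were kept in RPMI-1640/10% FBS and plated 1 day before treatment. Seeding per well: Caki-2 and A704 at 2.0 × 10^4; 786-O, A498, 769-P and ACHN at 1.0 × 10^4; RCC4+vec at 0.7 × 10^4; RCC4+VHL at 0.8 × 10^4. Two days after dosing, cells were stained with Hoechst 33342 (2 μg/ml, 1 h) and counted by imaging.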

[3] = test system: A704; test: Proliferation assay of RCC line A704; format: cell-based, human; details: A704, 2 days
Procedure, shortened: as §1

[4] = test system: ACHN; test: Proliferation assay of RCC line ACHN; format: cell-based, human; details: 2 days
Procedure, shortened: as §1

[5] = test system: Per2-dLuc U2OS cells; test: Cell-based circadian assay, Per2-dLuc reporter; parameters: species or system human
[6] = test system: cells differentiated from Per2::LucSV knock-in ES cells; test: Circadian assay in differentiated ES cells; format: cell-based, mouse
Procedure, shortened: (§2)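 ES cells were kept on feeder fibroblasts; Per2 was disrupted by CRISPR-Cas9 in Bmal1-Luc ES cells. Embryoid bodies formed over 2 days in low-attachment wells, then grew 26 days on gelatin. On day 28, cells got 100 nM dexamethasone for 1 h, then 0.2 mM luciferin with compound. Luminescence was integrated 1 min every 20 min; period came from sine-wave fitting. Replicates: Per2::LucSV n = 4; Per2 knockout versus wild-type n = 3 to 4.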

[7] = test system: lung explants from Per2::Luc mice; test: Circadian rhythms in lung explants; format: cell-based, mouse
Procedure, shortened: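 Lung pieces from Per2::Luc knock-in mice were cultured in luciferin-containing explant medium with compound (final 0.24% DMSO). Luminescence was recorded every 30 min for 5 days, excluding the first day. Period was derived by curve fitting.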

[8] = molecular target: CK2 (Homo sapiens, UniProt P68400); test: biochemical
Sequence of CK2 (Homo sapiens, UniProt P68400) (P68400 whole entry): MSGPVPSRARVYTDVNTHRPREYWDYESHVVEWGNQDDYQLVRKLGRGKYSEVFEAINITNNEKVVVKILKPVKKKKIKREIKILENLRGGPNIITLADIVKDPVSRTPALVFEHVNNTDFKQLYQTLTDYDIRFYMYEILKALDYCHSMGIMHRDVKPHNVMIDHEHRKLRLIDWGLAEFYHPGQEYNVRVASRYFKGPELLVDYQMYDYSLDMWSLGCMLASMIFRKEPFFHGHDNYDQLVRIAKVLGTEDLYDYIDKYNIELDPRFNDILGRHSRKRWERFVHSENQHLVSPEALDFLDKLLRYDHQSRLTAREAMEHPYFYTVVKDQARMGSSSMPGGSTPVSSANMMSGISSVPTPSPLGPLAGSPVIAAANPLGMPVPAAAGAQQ
Sequence of CK2 (Homo sapiens, UniProt P68400) (P67870 whole entry partner): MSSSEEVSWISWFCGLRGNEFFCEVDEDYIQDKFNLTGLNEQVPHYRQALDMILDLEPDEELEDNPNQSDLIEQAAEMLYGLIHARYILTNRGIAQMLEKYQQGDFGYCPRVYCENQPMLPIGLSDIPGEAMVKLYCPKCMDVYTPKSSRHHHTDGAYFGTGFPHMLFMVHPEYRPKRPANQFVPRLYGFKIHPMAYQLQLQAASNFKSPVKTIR

[9] = molecular target: PIM2 (Homo sapiens, UniProt Q9P1W9); test: In vitro PIM2 kinase assay; format: biochemical
Sequence of PIM2 (Q9P1W9 whole entry): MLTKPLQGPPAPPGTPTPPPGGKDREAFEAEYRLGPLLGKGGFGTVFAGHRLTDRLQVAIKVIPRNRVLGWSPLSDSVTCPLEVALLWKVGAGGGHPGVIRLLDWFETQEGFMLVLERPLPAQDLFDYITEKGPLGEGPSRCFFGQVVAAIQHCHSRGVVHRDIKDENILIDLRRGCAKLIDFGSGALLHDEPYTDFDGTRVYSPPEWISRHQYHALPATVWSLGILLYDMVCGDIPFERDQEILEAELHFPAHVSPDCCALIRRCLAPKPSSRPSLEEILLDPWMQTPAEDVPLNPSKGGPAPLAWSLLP
Procedure, shortened: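 Kinase-Glo assay measuring remaining ATP. Compound was added (final 5% DMSO) and reactions were started with ATP (final 3 μM). PIM2 ran at 30°C for 3 h. The CK2 comparator used CK2 (1.5 ng/μl) with 50 μM substrate peptide in 40 mM tris, 10 mM MgCl2, 0.5 mM DTT, 150 mM NaCl, pH 7.5, at 37°C for 1.5 h.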

[10] = molecular target: CLK2 (Homo sapiens, UniProt P49760); test: In vitro CLK2 kinase assay; format: biochemical
Sequence of CLK2 (P49760 whole entry): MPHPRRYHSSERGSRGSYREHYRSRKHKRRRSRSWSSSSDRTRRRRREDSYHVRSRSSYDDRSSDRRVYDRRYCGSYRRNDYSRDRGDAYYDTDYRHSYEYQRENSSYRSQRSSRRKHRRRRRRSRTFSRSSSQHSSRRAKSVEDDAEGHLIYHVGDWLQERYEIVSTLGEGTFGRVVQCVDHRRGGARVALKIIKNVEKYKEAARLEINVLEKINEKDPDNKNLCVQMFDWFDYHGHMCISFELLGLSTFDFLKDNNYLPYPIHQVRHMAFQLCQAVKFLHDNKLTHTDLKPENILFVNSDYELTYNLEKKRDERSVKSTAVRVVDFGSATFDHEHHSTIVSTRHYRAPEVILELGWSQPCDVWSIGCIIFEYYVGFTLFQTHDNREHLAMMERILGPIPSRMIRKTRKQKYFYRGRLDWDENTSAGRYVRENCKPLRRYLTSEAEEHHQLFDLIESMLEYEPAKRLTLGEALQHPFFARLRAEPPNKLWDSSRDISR

[11] = molecular target: CKIδ (Homo sapiens, UniProt P48730); test: In vitro CKIδ kinase assay; format: biochemical
Sequence of CKIδ (P48730 whole entry, species assumed): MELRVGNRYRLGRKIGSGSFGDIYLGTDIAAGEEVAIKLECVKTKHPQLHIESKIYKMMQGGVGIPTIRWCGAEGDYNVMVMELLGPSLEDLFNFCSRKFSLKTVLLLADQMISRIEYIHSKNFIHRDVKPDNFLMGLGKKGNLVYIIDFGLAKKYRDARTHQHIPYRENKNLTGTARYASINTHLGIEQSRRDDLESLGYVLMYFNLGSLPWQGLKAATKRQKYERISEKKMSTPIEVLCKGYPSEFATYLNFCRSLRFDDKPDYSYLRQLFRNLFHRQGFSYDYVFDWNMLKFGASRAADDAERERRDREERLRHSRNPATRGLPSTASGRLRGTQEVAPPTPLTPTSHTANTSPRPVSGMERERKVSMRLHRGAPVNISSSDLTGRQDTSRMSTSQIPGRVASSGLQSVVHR

[12] = molecular target: CKIα (Homo sapiens, UniProt P48729); test: In vitro CKIα kinase assay; format: biochemical
Sequence of CKIα (P48729 whole entry, species assumed): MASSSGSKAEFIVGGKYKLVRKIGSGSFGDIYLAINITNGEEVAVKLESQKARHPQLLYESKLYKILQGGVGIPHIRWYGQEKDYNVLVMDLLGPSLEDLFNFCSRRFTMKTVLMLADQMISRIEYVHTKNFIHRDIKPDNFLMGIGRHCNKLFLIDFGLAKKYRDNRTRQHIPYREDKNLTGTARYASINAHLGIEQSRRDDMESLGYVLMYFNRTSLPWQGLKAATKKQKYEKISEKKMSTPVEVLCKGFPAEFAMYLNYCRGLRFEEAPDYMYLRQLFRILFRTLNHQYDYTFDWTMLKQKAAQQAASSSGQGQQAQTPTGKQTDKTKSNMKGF

[13] = molecular target: CRY1 (Mus musculus, UniProt P97784); test: CRY1 degradation assay; format: cell-based; details: CRY1-LUC HEK293 cells, 24 h
Sequence of CRY1 (P97784 whole entry): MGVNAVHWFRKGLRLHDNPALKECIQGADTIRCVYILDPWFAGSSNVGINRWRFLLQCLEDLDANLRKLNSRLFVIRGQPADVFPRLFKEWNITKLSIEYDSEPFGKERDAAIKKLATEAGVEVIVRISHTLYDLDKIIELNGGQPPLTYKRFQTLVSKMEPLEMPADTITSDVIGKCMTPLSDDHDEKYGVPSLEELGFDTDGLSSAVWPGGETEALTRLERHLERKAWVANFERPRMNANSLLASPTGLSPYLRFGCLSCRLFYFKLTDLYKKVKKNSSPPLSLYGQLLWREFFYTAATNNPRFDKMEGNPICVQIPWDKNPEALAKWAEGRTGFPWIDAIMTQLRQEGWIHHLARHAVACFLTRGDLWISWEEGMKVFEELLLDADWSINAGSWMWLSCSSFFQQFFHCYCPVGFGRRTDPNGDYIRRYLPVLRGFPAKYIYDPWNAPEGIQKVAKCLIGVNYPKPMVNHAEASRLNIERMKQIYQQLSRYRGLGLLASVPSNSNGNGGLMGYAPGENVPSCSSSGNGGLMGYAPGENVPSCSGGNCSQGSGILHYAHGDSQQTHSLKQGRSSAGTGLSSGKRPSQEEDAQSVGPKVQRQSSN

[14] = molecular target: GSK-3β (Homo sapiens, UniProt P49841); test: Kinase profiling; format: biochemical; details: 5 μM
Sequence of GSK-3β (P49841 whole entry): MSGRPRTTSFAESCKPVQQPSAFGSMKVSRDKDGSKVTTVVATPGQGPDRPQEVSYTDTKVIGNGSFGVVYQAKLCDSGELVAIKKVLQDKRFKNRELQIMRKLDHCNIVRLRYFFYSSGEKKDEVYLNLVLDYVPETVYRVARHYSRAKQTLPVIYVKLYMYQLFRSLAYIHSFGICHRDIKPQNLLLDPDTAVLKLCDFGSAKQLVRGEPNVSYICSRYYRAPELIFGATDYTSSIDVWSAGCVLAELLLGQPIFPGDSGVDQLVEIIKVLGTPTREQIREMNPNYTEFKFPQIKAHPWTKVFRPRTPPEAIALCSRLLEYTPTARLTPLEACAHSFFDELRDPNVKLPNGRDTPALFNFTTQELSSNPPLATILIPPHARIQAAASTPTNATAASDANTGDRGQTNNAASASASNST

[15] = test system: 59 kinases from a variety of classes; test: Kinase profiling, panel of 60 kinases; format: biochemical; details: 5 μM
[16] = molecular target: T1, CK2 (Homo sapiens, UniProt P19784+P68400); test: Cellular CK2 activity, anti-phospho CK2 substrate immunoblot, HEK293T; format: cell-based; details: HEK293T cells, 24 hours, various concentrations
T1 sequence (P68400 whole entry): as the sequence (P68400 whole entry) above
T1 sequence (P19784 whole entry): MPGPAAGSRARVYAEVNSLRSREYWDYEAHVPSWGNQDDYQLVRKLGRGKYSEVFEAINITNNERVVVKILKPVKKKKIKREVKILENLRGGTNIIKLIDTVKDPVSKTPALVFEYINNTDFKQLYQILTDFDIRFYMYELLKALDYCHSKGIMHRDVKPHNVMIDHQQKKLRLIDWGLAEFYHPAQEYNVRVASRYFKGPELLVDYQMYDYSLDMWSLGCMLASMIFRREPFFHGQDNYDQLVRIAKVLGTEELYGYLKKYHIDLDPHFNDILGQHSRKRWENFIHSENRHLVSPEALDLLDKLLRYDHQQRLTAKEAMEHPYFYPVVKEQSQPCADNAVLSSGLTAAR
T1 sequence (P67870 whole entry partner): as the sequence (P67870 whole entry partner) above

[17] = molecular target: T1, CK2; test: Cellular CK2 activity, anti-phospho CK2 substrate immunoblot, U2OS; format: cell-based; details: U2OS cells, 24 hours, concentrations similar to those that affected circadian period
[18] = test system: PKA (protein kinase A); test: Anti-phospho PKA substrate immunoblot, HEK293T; format: cell-based, human; details: HEK293T cells, 24 hours
Procedure, shortened: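 HEK293T cells exposed to a range of test compound concentrations for 24 hours. Lysates were immunoblotted with anti-phospho CK2 substrate antibody, then the membrane was reprobed with anti-phospho PKA substrate and anti-β-actin antibodies.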

[19] = test system: PER2; test: Phosphoproteomics of Flag-tagged PER2 in HEK293T cells; format: cell-based, mouse; details: full-length PER2, 8 μM, 24 h (table S1)
Procedure, shortened: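 HEK293T cells were reverse-transfected (Lipofectamine 2000) with C-terminal 3XFlag-tagged mouse PER2 plus CK2α. After 24 h, they received 0 or 8 μM compound for 24 h. Lysis was in 1% NP-40 buffer (pH 8.0) with phosphatase inhibitors, followed by anti-Flag immunoprecipitation and LC-MS/MS after four-protease digestion. Phosphorylation was expressed as phosphopeptide/total peptide spectra, and the effect as the treated/control ratio.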

[20] = test system: BMAL1 S90; test: BMAL1 S90 phosphorylation immunoblot in NIH-3T3 cells; format: cell-based, mouse; details: 10 μM, different times
Procedure, shortened: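 NIH-3T3 cells were exposed to 10 μM test compound for varying times. Lysates were immunoprecipitated with anti-BMAL1 antibody, then immunoblotted with anti-P-BMAL1-S90 and anti-BMAL1 antibodies. Protein was quantified by Bradford.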

[21] = test system: Per2 knockout cells differentiated from ES cells; test: Circadian assay in Per2 knockout cells differentiated from Bmal1-Luc ES cells; format: cell-based, mouse
Procedure, shortened: as §2

[22] = test system: A498; test: Proliferation assay of RCC line A498; format: cell-based, human; details: A498, 2 days
Procedure, shortened: as §1

[23] = test system: 769-P; test: Proliferation assay of RCC line 769-P; format: cell-based, human; details: 2 days
Procedure, shortened: as §1

[24] = test system: 786-O; test: Proliferation assay of RCC line 786-O; format: cell-based, human; details: 2 days
Procedure, shortened: as §1

[25] = test system: RCC4+vec; test: Proliferation assay of RCC line RCC4+vec; format: cell-based, human; details: 2 days
Procedure, shortened: as §1

[26] = test system: RCC4+VHL; test: Proliferation assay of RCC line RCC4+VHL; format: cell-based, human; details: 2 days
Procedure, shortened: as §1

[27] = test system: MLL-AF9 leukemia cells; test: Proliferation assay of MLL-AF9 leukemia cells; format: cell-based; details: mouse MLL-AF9 leukemia cells, 2 days
Procedure, shortened: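 GFP-positive MLL-AF9 leukemia cells were taken from leukemic mouse bone marrow and kept in IMDM/10% FBS with SCF 20 ng/ml and mIL-3, mIL-6 and GM-CSF at 10 ng/ml each. Cells were plated at 2.0 × 10^4 per well with compound, incubated at 37°C for 2 days, then counted by flow cytometry.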

[28] = test system: LSK hematopoietic progenitor cells; test: Proliferation assay of LSK hematopoietic progenitor cells; format: cell-based, mouse; details: LSK hematopoietic progenitor cells (normal counterpart), 2 days
Procedure, shortened: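 LSK progenitors were maintained in StemSpan with SCF and TPO (100 ng/ml each). Cells were plated at 1.0 × 10^4 per well with compound, held at 37°C for 2 days, then counted by flow cytometry.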

[29] = test system: OCI-AML3; test: Proliferation assay of OCI-AML3 cells; format: cell-based, human; details: OCI-AML3, 4 days
Procedure, shortened: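 OCI-AML3 cells were kept in MEM alpha/20% FBS, plated at 1.0 × 10^4 per well with compound, and incubated at 37°C for 4 days. Viability was read with Cell Counting Kit-8.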

[30] = test system: MLL-AF9 tissues (spleen and bone marrow explants); format: cell-based, mouse; details: MLL-AF9 tissues relative to the control
Procedure, shortened: (§3)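 Explants: spleen and bone marrow from transplant mice. MLL-AF9 leukemia cells derived from Per2::Luc bone marrow were serially transplanted into nonreporter C57BL/6J mice. Controls were C57BL/6J recipients of Per2::Luc bone marrow, used 3 months later. Tissue was cultured in luciferin explant medium with compound (0.24% DMSO final). Luminescence was read every 30 min for 5 days, first day excluded. Period was curve-fitted; intensity was averaged over the run. MLL-AF9 n = 11; control n = 10 to 20.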

[31] = test system: control spleen and bone marrow explants; test: Per2::Luc rhythms in control spleen and bone marrow explants; format: cell-based, mouse
Procedure, shortened: as §3

[32] = molecular target: recombinant CK2 (α2β2 tetramer) (Homo sapiens, UniProt P68400); format: binding; details: recombinant CK2, agarose-conjugated GO457, immunoblot
Sequence of recombinant CK2 (α2β2 tetramer) (P68400 whole entry): as the sequence (P68400 whole entry) above
Sequence of recombinant CK2 (α2β2 tetramer) (P67870 whole entry partner): as the sequence (P67870 whole entry partner) above

[33] = test system: CK2α (CSNK2A1), CK2α′ (CSNK2A2), CK2β (CSNK2B), and GSK-3β (GSK3B); format: binding, human; details: U2OS cell lysate, 50 μM free compound
Procedure, shortened: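 Unsynchronized confluent U2OS cells (1.6 × 10^8) were Dounce-homogenized in MOPS/EGTA/MgCl2/DTT buffer (pH 7.2) and sonicated. NP-40 was added to 0.5%, and the extract was cleared at 14,000g. Halves were preincubated with 0 or 50 μM free compound (0.5% DMSO) at 4°C for 30 min, then with the agarose-conjugated probe for 1 h. Bound proteins were in-gel digested for nanoLC-MS/MS; two independent experiments.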

O=C(O)c1ccc2c(c1)nc(Nc1cccc(Cl)c1)c1ccncc12 [CX-4945, reference compound]
Effect on luminescence (reporter signal intensity) ([1]; vs DMSO control): severe reduction in luminescence
Cell growth [2]: inhibited growth
Cell growth [3]: less of an effect
Cell growth [4]: less of an effect

CN(C)c1nc2c(Br)c(Br)c(Br)c(Br)c2[nH]1 [DMAT, reference compound]
Effect on luminescence (reporter signal intensity) ([1]; vs DMSO control): severe reduction in luminescence

COc1cc(/C=N/n2c(SC)nnc2-c2ccccc2)c(Br)cc1O [GO289]
Effect on circadian period [1]: dose-dependent lengthening of circadian period
Effect on luminescence (reporter signal intensity) ([1]; vs DMSO control): little effect on luminescence
Lengthening of circadian period ([1]; vs DMSO control): more than 12 hours
Effect on circadian period [5]: dose-dependent lengthening of circadian period
Effect on circadian period [6]: lengthened periods
Effect on circadian period [7]: lengthened periods
IC50 [8]: 0.007 µM
IC50 [9]: 13 µM
IC50 ratio against CK2 over PIM family kinase (PIM2) ([9]; PIM2 IC50 relative to CK2 IC50): > 1000
IC50 [10]: > 50 µM
Effect on CKIδ activity in vitro [11]: minor effects
Effect on CKIα activity in vitro [12]: minor effects
CRY1 stabilization in cell-based degradation assay [13]: no stabilization of CRY1
Effect on GSK-3β activity [14]: minor effect
Effect on the activity of 59 kinases [15]: only a moderate or minor effect
Phosphorylation of CK2 substrates (anti-phospho CK2 substrate antibody) [16]: reduced by GO289 in a dose-dependent manner
Cellular CK2 activity (anti-phospho CK2 substrate antibody) [17]: Inhibition of cellular CK2 activity
Signal of anti-phospho PKA substrate antibody [18]: not affected by GO289
Phosphorylation of PER2 T12/S13 and S53 (previously reported CK2 sites) [19]: either unchanged or up-regulated
BMAL1 S90 phosphorylation (immunoblot) [20]: down-regulation
Period lengthening of Bmal1-Luc rhythms in Per2 knockout vs wild-type cells [21]: slightly enhanced
Cell growth [2]: strongly inhibited
Cell growth [22]: strongly inhibited
Cell growth [23]: strongly inhibited
Cell growth [24]: less affected
Cell growth [25]: less affected
Cell growth [26]: less affected
Cell growth [3]: less affected
Cell growth [4]: less affected
Cell growth [27]: significantly reduced growth
Cell growth [28]: much less affected
Cell growth [29]: sensitive to GO289
Luminescence intensity of Per2::Luc reporter [30]: severe reduction in luminescence
Effect on circadian period [31]: lengthened circadian period
Competition of CK2 interaction with affinity probe [32]: blocked by increasing concentrations of free GO289
Competition of protein interactions with affinity probe [33]: blocked by free GO289

Cc1cc2sc(NC(=O)Cc3ccccc3)nc2cc1Cl [LH846, reference compound]
Phosphorylation of CK2 substrates (anti-phospho CK2 substrate antibody) [16]: neither the CKIδ inhibitor LH846 nor the GSK-3 inhibitor CHIR-99021 altered the CK2-specific phosphorylation pattern

COc1cc(/C(C)=N/n2c(SC)nnc2-c2ccccc2)c(Br)cc1O [compound 27]
CK2 inhibitory activity in vitro ([8]; in vitro CK2 kinase assay (fig. S5)): complete loss of CK2 inhibition

From article PMC6357737 (Science Advances, 2019)
